Data set [1] concerns MurR binding to the operator site. Particulars: previous studies; cited from earlier work.
The target in a further data set is T1, MurR (Escherichia coli, UniProt P77245).
T1 sequence (P77245 1-285): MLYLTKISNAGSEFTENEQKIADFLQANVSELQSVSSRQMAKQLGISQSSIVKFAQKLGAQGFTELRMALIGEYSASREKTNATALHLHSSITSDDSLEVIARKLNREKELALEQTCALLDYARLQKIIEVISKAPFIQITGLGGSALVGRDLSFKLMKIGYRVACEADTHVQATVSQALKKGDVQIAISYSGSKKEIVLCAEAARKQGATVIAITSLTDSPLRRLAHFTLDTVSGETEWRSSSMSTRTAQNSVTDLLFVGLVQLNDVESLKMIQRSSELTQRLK
In words: ITC binding between MurR and ligands. A digest of the protocol: (§1)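 MurR (wild type or point mutant) was expressed from pET28a in E. coli BL21(DE3), His6-tag removed with HRV3C, and gel-filtered. Protein at 50 µM in the cell; ligand at 500 µM in the syringe. Both were in 100 mM NaCl, 10 mM Tris-HCl pH 7.5, 1 mM DTT. Run at 25 °C, stirring 750 rpm, 120 s between injections. Data background-subtracted to give association constants; triplicate runs.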

For data set [2], the system named is mutant MurR proteins/promoter DNA complexes. The experiment in a line: EMSA of mutant MurR proteins with promoter DNA. It is filed as biochemical, Escherichia coli. Particulars: all MurR proteins (WT and mutants) at the tested concentrations. In general terms: A gel shift assay detects complexes by their altered migration in electrophoresis.
The subject of data set [3] is MurR-controlled eGFP expression (pUC19-murR-eGFP). In words: CFPS eGFP fluorescent quantitation assay, WT MurR. Format: biochemical, Escherichia coli. Particulars: plasmid 5.8 nM, protein 1:100 molar ratio, different ligand concentrations. The method, boiled down:
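Reporter plasmid: T7 promoter, RBS, eGFP coding sequence and the murQ–murR intergenic region. MurR proteins were expressed in E. coli BL21(DE3) with an N-terminal His6 tag, which was cleaved off by HRV3C protease, then purified by size exclusion. In cell-free protein synthesis, 5.8 nM plasmid was mixed with protein at a 1:100 plasmid:protein molar ratio and graded MurNAc-6-P or GlcNAc-6-P. eGFP fluorescence was read on a real-time PCR instrument, in triplicate.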

Another data set has as its system mutant MurR proteins. In words: ITC binding of GlcNAc-6-P to mutant MurR proteins. Also on record: species or system Escherichia coli. Particulars: mutant proteins of Supplementary Figure S14A and B. The method, boiled down: as §1
The target of data set [4] is T2, MurR/operator DNA complex (Escherichia coli, UniProt P77245).
T2 sequence (P77245 1-285): T1 sequence (P77245 1-285)
The experiment in a line: EMSA of MurR with murR-murQ intergenic region DNA. Format: biochemical. Particulars: for effect on MurR-DNA binding at high concentration: EMSA, 1, 10, 20, 40 mM, effect of GlcNAc-6-P at 40 mM.

The data set “crystal structure” deals with the molecule itself. In words: crystal structure.
The data set “SEC + AUC” concerns the molecule itself. The experiment in a line: SEC + AUC.

Consider `CC(=O)N[C@H]1C(O)O[C@H](COP(=O)(O)O)[C@@H](O)[C@@H]1O` (stereo partly shown) [GlcNAc-6-P, N-acetylglucosamine-6-phosphate], for which, in data set [1], the “effect on MurR binding to the operator” value is listed as “no effect”. Moreover, on MurR, the affinity, expressed as Kd, was 17.6 µM. Moreover, in data set [2], the “sensitivity of MurR/DNA complexes to ligand” value is recorded as “insensitive”. The “effect on eGFP fluorescence” value in data set [3] was “made no visible difference”. Further, in the data set with mutant MurR proteins, the “association constant (Ka) values compared with WT MurR” value was “Smaller”. The “relief of the retardation of DNA migration” value in data set [4] (EMSA, 200 nM MurR, ligand 1, 10, 100, 1000 μM) is given as “negligible”. Moreover, the “effect on MurR-DNA binding at high concentration” value in data set [4] was “a certain portion of the DNA was dissociated from MurR”.
Consider `CC(=O)N[C@H]1C(O)O[C@H](CO)[C@@H](O)[C@@H]1O[C@H](C)C(=O)N[C@@H](C)C(=O)N[C@H](CCC(=O)O)C(N)=O` (mixture of isomers) [muramyl dipeptide], for which the “effect on MurR binding to the operator” value in data set [1] is on record as “no effect”.
Consider `O=S(=O)([O-])[O-].[Na+].[Na+]` [sodium sulfate], for which, in data set [4], the “effect on MurR-DNA binding at high concentration” value is recorded as “not affected”.
Consider `CC(=O)N[C@@H]1[C@@H](O)[C@H](O)[C@@H](CO)O[C@H]1O` [GlcNAc, N-acetylglucosamine], for which the “effect on MurR binding to the operator” value in data set [1] is listed as “no effect”. Further, the “interaction with MurR in ITC” value at MurR (ligand titrated into WT MurR) is recorded as “no interaction”.

B1: truncated protein MurRT2 (D95 to K285) (domain or fragment, Escherichia coli MG1655, UniProt P77245 95-285, looked up)
chain: DDSLEVIARKLNREKELALEQTCALLDYARLQKIIEVISKAPFIQITGLGGSALVGRDLSFKLMKIGYRVACEADTHVQATVSQALKKGDVQIAISYSGSKKEIVLCAEAARKQGATVIAITSLTDSPLRRLAHFTLDTVSGETEWRSSSMSTRTAQNSVTDLLFVGLVQLNDVESLKMIQRSSELTQRLK
As to B1, in the data set “crystal structure”, the binding result is on record as “binds”.

B2: full-length MurR (natural protein, Escherichia coli MG1655, UniProt P77245 1-285, looked up)
chain: T1 sequence (P77245 1-285)
In the case of B2, the “stoichiometry N” value in the data set “SEC + AUC” is 4.

A word on the Kd: it is the free concentration of one partner at which half of the binding sites on the other are occupied at equilibrium, for simple one-to-one binding. A high value points to weaker binding. A word on the stoichiometry N: it is the number of molecules, sites or subunits per partner or assembly.
